Test [1] is described as follows: inhibitors of TNFa-induced NFkB p65 translocation, primary screen, imaging, HUVEC, MLSMR starter and 10KST1 sets (AID 438;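 active means inhibition above 20% together with a positive visual image hit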;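 further: compound added about 3h40 before a 20 min TNFalpha stimulation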;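 on inhibition: signal is the nuclear over cytoplasmic p65 intensity ratio per well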). The following applies: HUVEC TNFa-induced p65 nuclear translocation; cell count: measured here: nuclei count (cytotoxicity indicator), at 2.08 µM; inhibition: at 2 µM, stronger effect = higher value, 0% TNFa-plus-vehicle, 100% no-TNFa wells.
Test [2] in a line: inhibitors of mutant huntingtin aggregation, primary screen, imaging, exon1htt(103Q)mCFP cells, high-content imaging (AID 483).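 Further: compound exposure lasted 3 days before fixation.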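 On nuclei count: percent of the per-plate median nuclei count of sample wells.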 The conditions noted are these: exon1htt(103Q)mCFP cell line, aggregate imaging, at 2 µM; inhibition of aggregation: stronger effect = higher value; nuclei count: measured here: cell count, toxicity.
Test [3] is described as follows: inhibitors of E-selectin induction by TNFa, primary screen, imaging, HUVEC, immunofluorescence, MLSMR starter and 10KST1 sets (AID 487;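 active means visually confirmed hit in the image check and inhibition above 20%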;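 on inhibition: signal is fraction of cell area covered by stained E-selectin grains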;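 on nuclei count: 100% = median nuclei count of all wells on the same plate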). The following applies: HUVEC TNFalpha-induced E-selectin immunofluorescence imaging, at 2 µM; inhibition: stronger effect = higher value; nuclei count: measured here: cell number, toxicity.
The target of test [4] is Voltage-gated potassium channel subunit beta-2 (Rattus norvegicus) (UniProt P62483). Briefly: KvBeta enzyme negative modulators, primary screen, biochemical, NADPH fluorescence (AID 622;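 active means fluorescence slope higher than the sample average by over 3 SD, cut at about -0.22 in these data, passing the limit was not always enough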;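 further: slope of raw intensity against log time taken from 70 to 1610 s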). The following applies: recombinant KvBeta, 4-cyanobenzaldehyde reduction, at 10 µM, stronger effect = higher value.
Sequence of Voltage-gated potassium channel subunit beta-2 (Rattus norvegicus) (P62483 whole entry, looked up): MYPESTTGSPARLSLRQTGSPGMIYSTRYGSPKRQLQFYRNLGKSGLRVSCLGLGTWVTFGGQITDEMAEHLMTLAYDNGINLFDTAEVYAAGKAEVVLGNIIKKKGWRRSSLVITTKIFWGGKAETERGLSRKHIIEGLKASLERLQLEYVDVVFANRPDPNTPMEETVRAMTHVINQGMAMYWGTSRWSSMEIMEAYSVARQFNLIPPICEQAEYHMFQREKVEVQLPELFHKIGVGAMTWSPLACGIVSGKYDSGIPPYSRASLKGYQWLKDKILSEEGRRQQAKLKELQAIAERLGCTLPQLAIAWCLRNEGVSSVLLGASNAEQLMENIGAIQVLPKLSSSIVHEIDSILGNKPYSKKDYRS
For test [5] the target is unchanged. Put plainly: KvBeta positive modulators, primary screen, biochemical, NADPH fluorescence (AID 623;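 active means NADPH fluorescence slope more negative than the mean of all samples by about 3 SD, 99.7% confidence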;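 further: fluorescence intensity change per second fitted from 20 to 320 s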). The following applies: Recombinant KvBeta, NADPH fluorescence decrease slope, 10 min; at 10 µM; stronger effect = lower value.
Test [6] deals with Muscarinic acetylcholine receptor M4 (Homo sapiens) (UniProt P08173). Briefly: compounds altering M4/GIRK thallium flux, either direction, primary screen, M4 allosteric agonist project, cell-based, HEK293 M4/GIRK, BTC-AM (AID 625;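 active means fluorescence slope after compound addition differing from the mean of all tested samples at 99.7% confidence, mostly higher but some lower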;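 further: thallium influx through GIRK channels coupled to M4 in HEK293 cells with BTC-AM dye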). The following applies: at 10 µM, actives lie on both sides. In a few lines: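 Material – HEK293 cells with M4 receptor and GIRK channels · Buffer or medium – pH 7.3 thallium assay buffer · Doses – one dose, 10 µM final · Timing – cells overnight at 37 °C, BTC-AM loading 1 h, reads 2 min total · Measured by – kinetic fluorescence with BTC-AM dye · Controls – carbachol and DMSO controls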
Sequence of Muscarinic acetylcholine receptor M4 (Homo sapiens) (P08173 whole entry, looked up): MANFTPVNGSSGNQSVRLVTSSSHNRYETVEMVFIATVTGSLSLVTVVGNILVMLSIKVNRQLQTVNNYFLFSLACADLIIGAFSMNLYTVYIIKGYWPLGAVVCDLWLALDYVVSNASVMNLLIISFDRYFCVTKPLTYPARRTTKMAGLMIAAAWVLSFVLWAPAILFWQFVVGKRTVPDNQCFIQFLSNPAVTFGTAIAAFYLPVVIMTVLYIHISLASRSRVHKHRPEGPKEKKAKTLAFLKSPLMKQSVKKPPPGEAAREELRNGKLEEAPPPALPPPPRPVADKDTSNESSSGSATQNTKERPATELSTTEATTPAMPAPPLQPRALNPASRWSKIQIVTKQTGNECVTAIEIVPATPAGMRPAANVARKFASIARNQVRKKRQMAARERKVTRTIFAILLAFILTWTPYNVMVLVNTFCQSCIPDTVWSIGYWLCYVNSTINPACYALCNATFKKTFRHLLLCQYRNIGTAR

A short description of test [7]: inhibitors of Sendai virus-induced IRF3 signaling, primary screen, TLR/RLR signaling modifier project, cell-based, Sendai virus stimulus, luciferase, 10K MLSCN set (AID 602276;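 active means inhibition at or above 50% at 10 µM; inactive means inhibition below 50%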;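 further: firefly luciferase from ISG56 promoter only with Renilla not read in this screen; 0% = Sendai virus plus DMSO and 100% = medium plus DMSO without virus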). The conditions noted are these: HEK293 RL24 IRF3 luciferase reporter, at 10 µM, stronger effect = higher value. Background: Reporter assays use an easily measured gene product as a stand-in for the process of interest.

A short description of test [8]: inhibitors of poly I:C-induced TLR3 signaling, primary screen, cell-based, poly I:C stimulus, luciferase, 10K MLSCN set (AID 602277;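 active means inhibition of the reporter signal at or above 50%; inactive means inhibition below 50%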). The following applies: HEK293-TLR3 RL24 IRF3 luciferase reporter, at 10 µM, stronger effect = higher value.

Calls of active or inactive are those of the source.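 How the source made its calls, unless noted: active means visual image review flags a hit and inhibition of aggregation exceeds 20%; inconclusive means visual hit but inhibition at or below 20%; inactive means no hit on visual image review.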

One may read the inhibition as the change of the read-out against control, counted positive when it falls. As to `CCc1ccc2oc(-c3cc(N)ccc3Cl)nc2c1`, the cell count in test [1] is 563. In addition, the inhibition is -33.7% (inactive) in test [1], -53.6% (inactive) in test [3], -31.8% (inactive) in test [7] and -60.1% (inactive) in test [8]. Also, the inhibition of aggregation in test [2] was 3% (inactive). Further, the nuclei count turned out to be 98.1% in test [2] and 110% in test [3]. The figures for the fluorescence slope in test [4] and in test [6] were -0.298 (inactive) and 0.006 (inactive), respectively. In addition, the NADPH fluorescence slope in test [5] is 8.8e-06 (inactive).
Take `Cc1ccc(Cn2nnc3c(=O)n(CC(=O)NCC4CCCO4)cnc32)cc1` (centres undefined): the cell count in test [1] worked out at 792. The inhibition in test [1] was -13.6% (inactive); in test [3] it was -51.5% (inactive); in test [7], 9.27% (inactive); in test [8], 18.9% (inactive). For the same compound, in test [2], the inhibition of aggregation was -20.8% (inactive). For the same compound, the nuclei count in test [2] is 102%; in test [3] it was 98.4%. Further, the figures for the fluorescence slope in test [4] and in test [6] were -0.459 (inactive) and 0.00672 (inactive), respectively. Besides, the NADPH fluorescence slope in test [5] was -4.1e-05 (inactive).
In the case of `C=CCC(NCc1ccco1)c1ccc(OC)cc1OC` (centres undefined), the cell count in test [1] was 697. The inhibition was 7.5% (inactive) in test [1], -94.5% (inactive) in test [3], 12.6% (inactive) in test [7] and 18.9% (inactive) in test [8]. For the same compound, the inhibition of aggregation in test [2] was 4.4% (inactive). In addition, the nuclei count in test [2] is 110%; in test [3] it was 108%. In addition, the figures for the fluorescence slope in test [4] and in test [6] were -0.597 (inactive) and 0.00584 (inactive), respectively. In addition, in test [5], the NADPH fluorescence slope is 2.3e-05 (inactive).
For `COc1ccc(OC(C)C(=O)N2CCN(c3ccccn3)CC2)cc1` (centres undefined), the cell count in test [1] is 395. For the same compound, the inhibition was 7.5% (inactive) in test [1], -90.1% (inactive) in test [3], 21.5% (inactive) in test [7] and 18% (inactive) in test [8]. In addition, the inhibition of aggregation in test [2] was 3% (inactive). Further, the nuclei count in test [2] is 103%; in test [3], 115%. Besides, the fluorescence slope in test [4] was -0.447 (inactive); in test [6], 0.0048 (inactive). Moreover, the NADPH fluorescence slope in test [5] is -3.5e-05 (inactive).
In the case of `O=C(CN1CCC(n2nnc3cc(F)ccc32)CC1)Nc1ccc2c(c1)CCC2`, in test [1], the cell count amounted to 590. The inhibition in test [1] is -57.1% (inactive); in test [3] it was -84.4% (inactive); in test [7] it was 14.8% (inactive); in test [8] it was 1.94% (inactive). Also, the inhibition of aggregation in test [2] was -14.1% (inactive). Besides, the nuclei count in test [2] stood at 112%; in test [3], 108%. Moreover, the fluorescence slope in test [4] was -0.364 (inactive); in test [6], 0.00687 (inactive). The NADPH fluorescence slope in test [5] was -1.5e-05 (inactive).
`Cc1nnc(SCC(=O)NC(C)(C)C)n1CCc1ccccc1`: the cell count in test [1] amounted to 677. Moreover, the inhibition is 2.8% (inactive) in test [1], -20.1% (inactive) in test [3], 11.7% (inactive) in test [7] and 8.89% (inactive) in test [8]. The inhibition of aggregation in test [2] was -3.9% (inactive). Moreover, the results for the nuclei count in test [2] and in test [3] were 109% and 135%, respectively. The fluorescence slope in test [4] is -0.512 (inactive); in test [6], 0.00442 (inactive). Also, in test [5], the NADPH fluorescence slope is -4.5e-05 (inactive).
Take `O=C(COc1nnnc2ccccc12)N1CCCc2ccccc21`: in test [1], the cell count was determined as 327. Moreover, the inhibition in test [1] was 0.2% (inactive); in test [3], -50.4% (inactive); in test [7], 8.08% (inactive); in test [8], 16.5% (inactive). The inhibition of aggregation in test [2] was -10.1% (inactive). Moreover, the values for the nuclei count in test [2] and in test [3] were 106% and 130%, respectively. The fluorescence slope in test [4] was -0.43 (inactive); in test [6], 0.00597 (inactive). In test [5], the NADPH fluorescence slope is -7.5e-05 (inactive).
In the case of `CNC(=O)Nc1cccc(C(F)(F)F)c1`, in test [1], the cell count was 299. For the same compound, the inhibition in test [1] was -3.3% (inactive); in test [3] it was -46.4% (inactive); in test [7], 0.0526% (inactive); in test [8], 4.51% (inactive). The inhibition of aggregation in test [2] was -31% (inactive). The values for the nuclei count in test [2] and in test [3] were 97.6% and 130%, respectively. The fluorescence slope in test [4] is -0.566 (inactive); in test [6], 0.00624 (inactive). Also, in test [5], the NADPH fluorescence slope was -5.5e-05 (inactive).
For the compound `O=C(O)CCc1ccc(-c2cccs2)n1NC(=O)c1ccco1`, in test [1], the cell count is 719. The inhibition was 3.6% (inactive) in test [1], -93.6% (inactive) in test [3], 20.8% (inactive) in test [7] and 17.9% (inactive) in test [8]. In test [2], the inhibition of aggregation was -10.1% (inactive). The nuclei count in test [2] is 107%; in test [3] it was 132%. Moreover, the fluorescence slope in test [4] was -0.463 (inactive); in test [6] it was 0.00473 (inactive). In test [5], the NADPH fluorescence slope was 1.5e-05 (inactive).
As to `O=C(COc1ncnc2ccccc12)NCc1ccc2c(c1)OCO2`, the cell count in test [1] was 345. Further, the inhibition in test [1] was -1.6% (inactive); in test [3] it was -38.6% (inactive); in test [7], 15.1% (inactive); in test [8], 16.2% (inactive). For the same compound, the inhibition of aggregation in test [2] was -8.2% (inactive). Moreover, the nuclei count in test [2] turned out to be 101%; in test [3], 105%. For the same compound, the fluorescence slope in test [4] is -0.584 (inactive); in test [6], 0.00352 (inactive). Also, the NADPH fluorescence slope in test [5] was -5e-06 (inactive).
As to `Cc1ccc(S(=O)(=O)N2CCOCC2)cc1C(=O)Nc1ccc(-c2cn3ccsc3n2)cc1`, in test [1], the cell count stood at 614. The inhibition was -6.3% (inactive) in test [1], -29.6% (inactive) in test [3], -3.48% (inactive) in test [7] and -16.4% (inactive) in test [8]. Further, the inhibition of aggregation in test [2] was -3% (inactive). Also, the nuclei count was 113% in test [2] and 122% in test [3]. Besides, the fluorescence slope was -0.462 (inactive) in test [4] and 0.00613 (inactive) in test [6]. The NADPH fluorescence slope in test [5] is -8.9e-06 (inactive).
Regarding `CCOc1ccc(-n2cc(C(=O)Nc3cccc(C)n3)c3cc(OC)c(OC)cc3c2=O)cc1`, the cell count in test [1] was determined as 395. Moreover, the inhibition in test [1] is 5.1% (inactive); in test [3], -8% (inactive); in test [7] it was 13.3% (inactive); in test [8], 25.9% (inactive). Besides, the inhibition of aggregation in test [2] is 20.8% (inactive). Besides, the nuclei count in test [2] was determined as 82.4%; in test [3], 94%. Further, the fluorescence slope in test [4] was -0.414 (inactive); in test [6] it was 0.0107 (inactive). Also, the NADPH fluorescence slope in test [5] was -0.000102 (inactive).
Consider `O=C1CCC(=O)N1OCCCCOc1ccccc1`, for which, in test [1], the cell count is 692. Further, the inhibition in test [1] was 3.7% (inactive); in test [3], 7.8% (inactive); in test [7], 15.8% (inactive); in test [8], 18% (inactive). For the same compound, in test [2], the inhibition of aggregation is -1.2% (inactive). Also, the nuclei count in test [2] is 105%; in test [3], 106%. In addition, the fluorescence slope in test [4] is -0.421 (inactive); in test [6], 0.00701 (inactive). In addition, in test [5], the NADPH fluorescence slope is 3.2e-05 (inactive).
Regarding `COC(=O)CN(c1ccc(F)cc1)S(=O)(=O)c1ccccc1`, the cell count in test [1] came to 329. For the same compound, the inhibition in test [1] is 1.8% (inactive); in test [3], -92.2% (inactive); in test [7], 6.05% (inactive); in test [8], -8.76% (inactive). The inhibition of aggregation in test [2] is -0.2% (inactive). The results for the nuclei count in test [2] and in test [3] were 86.5% and 95.6%, respectively. Also, the fluorescence slope in test [4] is -0.527 (inactive); in test [6], 0.00367 (inactive). For the same compound, the NADPH fluorescence slope in test [5] is -0.000183 (inactive).

For the origin of these results see PubChem BioAssay.
